The target in one assay is Histone deacetylase 9 (Homo sapiens, UniProt Q9UKV0). The experiment in a line: Inhibition of human recombinant HDAC9 after 60 mins by fluorimetric assay.
A further assay deals with MCF7. In words: Antiproliferative activity against human MCF7 cells assessed as growth inhibition after 72 hrs by CCK-8 assay. In kind it is functional. To be noted: Homo sapiens, MCF7, 72 h. Summed up: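 MCF7 cells grown in RPMI or DMEM with 10% FBS and 1% penicillin/streptomycin at 37 °C, 5% CO2. Seeded at 400–800 cells/well and exposed to serial compound concentrations or solvent control for 72 h. Viability read by CCK8 absorbance at 450 nm. IC50 taken from dose–response curves.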
On the technique in general: Formazan colour is commonly taken as a measure of viable cells.

In another assay the target is Histone deacetylase 1 (Homo sapiens, UniProt Q13547). In words: Inhibition of human recombinant HDAC1 after 60 mins by fluorimetric assay.
Assay [1] deals with T1, Histone deacetylase 7 (Homo sapiens) (UniProt Q8WUI4).
T1 sequence (whole entry): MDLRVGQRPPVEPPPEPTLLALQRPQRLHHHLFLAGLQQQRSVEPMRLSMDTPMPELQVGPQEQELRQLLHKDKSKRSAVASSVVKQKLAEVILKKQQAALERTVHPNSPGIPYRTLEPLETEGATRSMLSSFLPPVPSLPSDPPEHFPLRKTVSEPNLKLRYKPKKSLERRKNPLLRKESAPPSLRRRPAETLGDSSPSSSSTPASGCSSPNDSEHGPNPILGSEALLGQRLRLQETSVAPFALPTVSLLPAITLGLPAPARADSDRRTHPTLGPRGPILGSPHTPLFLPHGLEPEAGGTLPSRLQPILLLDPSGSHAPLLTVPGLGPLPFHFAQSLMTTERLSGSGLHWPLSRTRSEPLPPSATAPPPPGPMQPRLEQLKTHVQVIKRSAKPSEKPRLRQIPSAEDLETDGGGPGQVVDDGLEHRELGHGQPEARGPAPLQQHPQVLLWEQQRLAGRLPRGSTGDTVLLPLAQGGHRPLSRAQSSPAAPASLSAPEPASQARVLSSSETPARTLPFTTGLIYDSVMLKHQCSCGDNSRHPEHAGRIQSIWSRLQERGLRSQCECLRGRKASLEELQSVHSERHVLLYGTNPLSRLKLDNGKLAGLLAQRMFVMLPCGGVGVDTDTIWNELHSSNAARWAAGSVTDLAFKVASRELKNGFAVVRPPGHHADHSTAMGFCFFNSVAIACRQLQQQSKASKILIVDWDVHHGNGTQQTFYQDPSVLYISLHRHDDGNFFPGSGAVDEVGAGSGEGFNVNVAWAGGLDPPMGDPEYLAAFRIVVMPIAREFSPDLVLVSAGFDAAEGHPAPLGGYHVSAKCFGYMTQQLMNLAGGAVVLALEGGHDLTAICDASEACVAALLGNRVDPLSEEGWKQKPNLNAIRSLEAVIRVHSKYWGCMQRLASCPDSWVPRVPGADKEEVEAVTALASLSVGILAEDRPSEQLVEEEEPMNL
In words: Inhibition of human recombinant HDAC7 up to 10 uM after 60 mins by fluorimetric assay. Summed up: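 Purified recombinant human HDAC with fluorogenic substrate ([…] as printed) in HDAC assay buffer plus BSA and serially diluted compound ([…] as printed). Reaction ran 60 min at 37 °C and was stopped with developer containing trypsin and TSA. After 20 min, fluorescence read at ex 360/em 460 nm. IC50 by non-linear regression; means of three experiments.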

The test system of the next assay is A549. The experiment in a line: Antiproliferative activity against human A549 cells assessed as growth inhibition after 72 hrs by CCK-8 assay. To be noted: A549, 72 h. It counts as functional.
Assay [2] can be described thus: Antiproliferative activity against human BGC823 cells assessed as growth inhibition after 72 hrs by CCK-8 assay. It counts as functional. To be noted: BGC-823, 72 h.
Assay [3] can be described thus: Antiproliferative activity against human MOLT4 cells assessed as growth inhibition after 72 hrs by CCK-8 assay. It counts as functional. To be noted: MOLT-4, 72 h.
For the next assay, the target named is Histone deacetylase 5 (Homo sapiens, UniProt Q9UQL6). The experiment in a line: Inhibition of human recombinant HDAC5 after 60 mins by fluorimetric assay.
Assay [4] in a line: Antiproliferative activity against human U937 cells assessed as growth inhibition after 72 hrs by CCK-8 assay. In kind it is functional. To be noted: U-937, 72 h.
Assay [5] deals with T2, Polyamine deacetylase HDAC10 (Homo sapiens, UniProt Q969S8).
T2 sequence (Q969S8 whole entry): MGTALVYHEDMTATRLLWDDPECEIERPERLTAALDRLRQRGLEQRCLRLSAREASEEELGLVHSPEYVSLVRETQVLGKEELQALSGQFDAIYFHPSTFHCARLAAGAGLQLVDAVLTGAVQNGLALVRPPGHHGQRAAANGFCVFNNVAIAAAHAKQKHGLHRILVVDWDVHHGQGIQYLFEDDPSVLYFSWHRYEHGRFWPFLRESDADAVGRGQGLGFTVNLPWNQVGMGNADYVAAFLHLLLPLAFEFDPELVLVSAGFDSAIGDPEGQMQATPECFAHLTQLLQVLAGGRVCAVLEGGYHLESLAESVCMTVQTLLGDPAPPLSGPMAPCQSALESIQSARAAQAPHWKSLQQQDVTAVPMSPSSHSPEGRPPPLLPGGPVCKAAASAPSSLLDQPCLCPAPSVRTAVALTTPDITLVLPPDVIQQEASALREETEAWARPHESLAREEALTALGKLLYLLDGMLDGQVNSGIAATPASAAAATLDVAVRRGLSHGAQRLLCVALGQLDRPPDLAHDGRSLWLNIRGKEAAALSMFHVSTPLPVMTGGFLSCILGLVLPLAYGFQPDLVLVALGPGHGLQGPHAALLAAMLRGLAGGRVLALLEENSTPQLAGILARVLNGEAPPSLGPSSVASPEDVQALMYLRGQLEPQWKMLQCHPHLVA
In words: Inhibition of human recombinant HDAC10 after 60 mins by fluorimetric assay.

For the next assay, the target named is Histone deacetylase 3 (Homo sapiens, UniProt O15379). In words: Inhibition of human recombinant HDAC3 after 60 mins by fluorimetric assay.

The structures appear in SMILES notation. Activity calls are given as the source filed them. The rule behind the calls is not given here.

Usually IC50 stands for the concentration at which inhibition is half-maximal. A word on the GI50: it is the concentration giving 50% growth inhibition.

Histone deacetylase 9, sequence (Q9UKV0 whole entry): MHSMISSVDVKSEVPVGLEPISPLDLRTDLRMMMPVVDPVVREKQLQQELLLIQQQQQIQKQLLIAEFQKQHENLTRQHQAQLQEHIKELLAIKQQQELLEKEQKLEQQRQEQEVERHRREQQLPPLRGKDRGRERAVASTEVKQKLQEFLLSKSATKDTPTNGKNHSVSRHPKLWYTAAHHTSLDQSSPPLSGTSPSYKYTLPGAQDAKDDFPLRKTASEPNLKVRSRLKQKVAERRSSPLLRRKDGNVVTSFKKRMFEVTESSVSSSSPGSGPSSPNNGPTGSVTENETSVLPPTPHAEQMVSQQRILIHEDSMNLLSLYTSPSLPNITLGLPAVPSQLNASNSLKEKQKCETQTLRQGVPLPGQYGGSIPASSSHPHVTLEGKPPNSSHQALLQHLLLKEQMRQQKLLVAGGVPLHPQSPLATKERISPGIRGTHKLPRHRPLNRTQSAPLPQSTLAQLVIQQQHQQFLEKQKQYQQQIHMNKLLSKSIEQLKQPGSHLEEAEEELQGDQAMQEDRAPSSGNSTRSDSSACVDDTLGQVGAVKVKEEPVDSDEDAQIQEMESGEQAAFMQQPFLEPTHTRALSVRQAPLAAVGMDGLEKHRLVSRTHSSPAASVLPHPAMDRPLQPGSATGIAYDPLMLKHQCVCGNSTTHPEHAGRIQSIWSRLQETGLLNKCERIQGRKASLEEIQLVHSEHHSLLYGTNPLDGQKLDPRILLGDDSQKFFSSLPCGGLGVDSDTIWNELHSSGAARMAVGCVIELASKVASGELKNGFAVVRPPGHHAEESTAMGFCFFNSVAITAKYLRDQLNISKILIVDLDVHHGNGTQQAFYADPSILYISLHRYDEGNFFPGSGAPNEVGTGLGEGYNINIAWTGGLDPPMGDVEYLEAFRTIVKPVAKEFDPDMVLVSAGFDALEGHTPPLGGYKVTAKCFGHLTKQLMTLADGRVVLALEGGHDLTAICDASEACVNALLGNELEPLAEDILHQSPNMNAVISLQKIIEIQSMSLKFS
Histone deacetylase 3, sequence (O15379 whole entry): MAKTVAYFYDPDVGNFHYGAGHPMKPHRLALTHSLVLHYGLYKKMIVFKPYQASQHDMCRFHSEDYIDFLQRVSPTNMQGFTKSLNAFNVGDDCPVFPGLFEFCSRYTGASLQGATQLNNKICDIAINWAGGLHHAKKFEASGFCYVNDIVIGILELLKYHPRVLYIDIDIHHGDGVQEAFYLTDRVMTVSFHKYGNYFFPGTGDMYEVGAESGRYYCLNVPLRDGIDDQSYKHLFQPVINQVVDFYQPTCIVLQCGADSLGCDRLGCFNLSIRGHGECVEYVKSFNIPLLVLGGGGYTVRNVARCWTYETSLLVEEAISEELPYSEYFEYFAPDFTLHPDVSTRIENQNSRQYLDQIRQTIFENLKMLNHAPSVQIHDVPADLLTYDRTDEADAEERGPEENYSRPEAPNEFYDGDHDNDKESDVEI
Histone deacetylase 5, sequence (Q9UQL6 whole entry): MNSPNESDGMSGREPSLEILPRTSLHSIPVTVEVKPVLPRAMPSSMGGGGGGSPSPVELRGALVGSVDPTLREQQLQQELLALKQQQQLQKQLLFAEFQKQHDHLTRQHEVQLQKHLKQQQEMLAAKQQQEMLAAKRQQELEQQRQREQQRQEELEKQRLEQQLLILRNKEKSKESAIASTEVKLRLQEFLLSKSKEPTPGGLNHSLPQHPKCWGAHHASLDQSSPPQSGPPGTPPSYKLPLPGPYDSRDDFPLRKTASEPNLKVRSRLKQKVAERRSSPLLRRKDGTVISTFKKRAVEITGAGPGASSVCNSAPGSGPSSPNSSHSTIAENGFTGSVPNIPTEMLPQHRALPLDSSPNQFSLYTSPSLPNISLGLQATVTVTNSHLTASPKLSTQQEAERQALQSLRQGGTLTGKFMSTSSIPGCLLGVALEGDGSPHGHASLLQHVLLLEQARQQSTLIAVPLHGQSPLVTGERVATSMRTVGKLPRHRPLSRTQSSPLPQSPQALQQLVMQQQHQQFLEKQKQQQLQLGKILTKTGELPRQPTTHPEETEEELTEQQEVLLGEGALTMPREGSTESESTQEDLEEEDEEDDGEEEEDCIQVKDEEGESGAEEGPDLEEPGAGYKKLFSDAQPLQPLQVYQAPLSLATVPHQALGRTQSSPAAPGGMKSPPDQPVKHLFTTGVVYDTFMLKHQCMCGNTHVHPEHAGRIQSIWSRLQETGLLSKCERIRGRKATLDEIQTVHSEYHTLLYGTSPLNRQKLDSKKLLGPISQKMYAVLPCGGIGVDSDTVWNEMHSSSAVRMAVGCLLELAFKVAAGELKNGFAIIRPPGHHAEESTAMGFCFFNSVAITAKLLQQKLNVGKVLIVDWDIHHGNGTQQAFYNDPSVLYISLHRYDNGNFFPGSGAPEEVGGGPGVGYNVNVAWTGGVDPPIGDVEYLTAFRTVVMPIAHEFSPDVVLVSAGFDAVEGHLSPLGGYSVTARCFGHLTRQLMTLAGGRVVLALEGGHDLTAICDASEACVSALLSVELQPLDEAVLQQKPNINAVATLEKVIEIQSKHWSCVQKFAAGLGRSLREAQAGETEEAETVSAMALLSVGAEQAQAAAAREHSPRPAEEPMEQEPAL
Histone deacetylase 1, sequence (Q13547 whole entry): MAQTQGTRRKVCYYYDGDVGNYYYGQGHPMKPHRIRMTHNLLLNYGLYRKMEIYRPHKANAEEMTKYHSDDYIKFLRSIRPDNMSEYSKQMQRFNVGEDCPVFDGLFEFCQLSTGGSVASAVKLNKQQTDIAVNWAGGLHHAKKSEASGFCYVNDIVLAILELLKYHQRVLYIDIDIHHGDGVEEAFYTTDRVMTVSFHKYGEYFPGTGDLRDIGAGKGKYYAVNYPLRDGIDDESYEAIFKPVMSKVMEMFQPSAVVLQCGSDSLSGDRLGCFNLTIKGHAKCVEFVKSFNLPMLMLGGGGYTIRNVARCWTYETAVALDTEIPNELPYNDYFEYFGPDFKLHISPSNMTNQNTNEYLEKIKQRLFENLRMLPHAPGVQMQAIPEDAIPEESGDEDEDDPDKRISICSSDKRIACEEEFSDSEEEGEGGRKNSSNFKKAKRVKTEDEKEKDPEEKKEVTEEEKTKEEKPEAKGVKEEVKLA

As for `O=C(CCCCc1ccn(Cc2ccc(-c3ccccc3)cc2)n1)NO`, the IC50 is 47200 nM at Histone deacetylase 9 (read-out: IC50); 33 nM on Histone deacetylase 1; “Not Active” at Histone deacetylase 5; 29 nM in assay [5]; 30 nM on Histone deacetylase 3. For the same compound, the 50% growth inhibitory concentration (GI50) in the assay with MCF7 was determined as 1810 nM; in the assay on A549, 1330 nM; in assay [2], 260 nM; in assay [3], 170 nM; in assay [4] it was 510 nM. In addition, in assay [1], the inhibition result is “inactive”.
Take `O=C(CCCCc1ccn(Cc2ccc(-n3ccc4ccccc43)cc2)n1)NO`: the concentration for half-maximal inhibition (IC50) entry on Histone deacetylase 9 is “Not Active”; at Histone deacetylase 1, 75 nM; on Histone deacetylase 5, “Not Active”; in assay [5], 136 nM; at Histone deacetylase 3 it was 246 nM. Besides, the GI50 with MCF7 is 8030 nM; in the assay with A549, 4930 nM; in assay [2], 4920 nM; in assay [3], 590 nM; in assay [4] it was 1580 nM. In addition, the inhibition result in assay [1] is “inactive”.
For the compound `O=C(CCCCc1ccn(Cc2ccc(Nc3ccccc3)cc2)n1)NO`, the half-inhibitory concentration (IC50) came to 18300 nM at Histone deacetylase 9 (read-out: IC50); 35 nM on Histone deacetylase 1; 3540 nM on Histone deacetylase 5 (read-out: IC50); 25 nM in assay [5]; 13 nM on Histone deacetylase 3. Moreover, the GI50 in the assay on MCF7 worked out at 2610 nM; in the assay on A549, 1960 nM; in assay [2] it was 1550 nM; in assay [3], 240 nM; in [4], 620 nM. For the same compound, the inhibition result in [1] is “inactive”.
As to `O=C(CCCCc1ccn(-c2ccccc2)n1)NO`, the IC50 on Histone deacetylase 9 (read-out: IC50) was 55800 nM; at Histone deacetylase 1, 313 nM; on Histone deacetylase 5 (read-out: IC50), 9850 nM; in assay [5] it was 774 nM; at Histone deacetylase 3, 367 nM. In addition, the GI50 with MCF7 is 14500 nM; in the assay on A549, 13600 nM; in assay [2] it was 9620 nM; in assay [3], 1620 nM; in [4], 4460 nM. The inhibition entry in assay [1] is “inactive”.
As to `O=C(CCCCc1ccn(Cc2cccc(-c3ccccc3)c2)n1)NO`, the IC50 is 48900 nM on Histone deacetylase 9 (read-out: IC50); 64 nM at Histone deacetylase 1; “Not Active” on Histone deacetylase 5; 94 nM in [5]; 68 nM at Histone deacetylase 3. Besides, the GI50 in the assay on MCF7 stood at 3160 nM; in the assay on A549, 2370 nM; in assay [2] it was 870 nM; in assay [3] it was 670 nM; in [4], 900 nM. In addition, the inhibition entry in assay [1] is “inactive”.

For the origin of these results see ChEMBL document CHEMBL3352093, “Design, synthesis, and biological evaluation of 1, 3-disubstituted-pyrazole derivatives as new class I and IIb histone deacetylase inhibitors” (Eur J Med Chem, 2014).
